Experimental data: ChEMBL document CHEMBL4813972, “A grafted peptidomimetic for EGFR heterodimerization inhibition: Implications in NSCLC models” (Eur J Med Chem, 2021)
pIC50: −log10 of the molar value. Active and inactive are the calls of the source. The calls are words filed in the database; no cut-off is given here.

Key:
[1] = Toxicity in Foxn1nu/Foxn1+ mouse xenografted with human Calu-3 cells assessed as clinical observation at 8 mg/kg, IT(Intratumoral) administered thrice a week for 28 days and measured on day 28; format: organism-based; settings: in vivo, other, 672 h, time 28 day
[2] = test system: Mus musculus; test: In vivo inhibition of HER2/EGFR dimerization in human A549 cells harbouring KRAS mutant/wild type EGFR xenografted in Foxn1nu/Foxn1+ mouse by measuring reduction in red fluorescence at 6 mg/kg, iv administered twice a week for 5 weeks by proximity ligation assay; format: functional, organism-based
In short: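 Lung tumor sections from the A549-Red-FLuc i.v. metastasis mice (6 mg/kg i.v. twice weekly; sacrificed day 35). FFPE sections had citrate pH 6.0 antigen retrieval at 100 °C, peroxidase and serum blocking, primaries overnight at 4 °C, and PLA probes for EGFR:HER2 and HER2:HER3. Red fluorescence imaged at 40×.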

[3] = molecular target: ErbB-2/ErbB-3 heterodimer (Homo sapiens) (UniProt P04626+P21860); test: Inhibition of HER2/HER3 dimerization in human Calu-3 cells incubated for 48 hrs by proximity ligation assay; format: cell-based
In short: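 A549 or Calu-3 cells (~1×10^4/well) on chamber slides, treated 48 h with 0.5 or 1 μM peptide. Controls: no compound, and one primary antibody omitted. Cells fixed in cold methanol, primary antibodies (EGFR, HER2, HER3) applied overnight at 4 °C, then PLA probes. Red fluorescence imaged at 40x and quantified over 3–6 fields.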

[4] = Thermal stability of compound at 15 uM incubated at 25 to 75 degC in presence of DTT by circular dichroism spectrometry; format: physicochemical
[5] = test system: Calu-3; test: Antitumor activity in human Calu-3 cells xenografted in Foxn1nu/Foxn1+ mouse assessed as reduction in tumor growth at 8 mg/kg, IT(Intratumoral) administered thrice a week for 21 days and measured on day 21 relative to control; format: functional, organism-based; settings: time 21.0 day
[6] = Toxicity in BALB/c mouse assessed as Ki-67 expression in spleenocytes at 6 mg/kg, iv administered on day 0 and 10 and spleenocytes collected on day 13 and incubated for 48 hrs by flow cytometry analysis; format: organism-based; settings: in vivo, 360 h, time 15 day
In short: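 Female BALB/c mice given 6 mg/kg peptide in PBS i.v. (or PBS) on days 0 and 10, 12 mice in total. Splenocytes harvested day 13, RBC-lysed, and ≥2×10^6 cultured 48 h in RPMI/10% FBS with control media or peptide. Cells then stained for viability, CD3/CD4/CD8a and intracellular Ki67, and analyzed by flow cytometry.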

[7] = test system: MCF-10A; test: Cytotoxicity against human MCF-10A cells assessed as cell growth inhibition incubated for 72 hrs by cell titer glo assay; format: cell-based
In short: (§1)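 Cells seeded at 1×10^4 per well, left overnight at 37 °C/5% CO2, then exposed to a concentration series of peptide (up to 200, down to 0.01 μM) for 72 h. 1% SDS and 1% DMSO served as controls. Cells were PBS-washed, CellTiter-Glo added and luminescence read. IC50 taken from three independent experiments per cell line.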

[8] = molecular target: Receptor tyrosine-protein kinase erbB-2 (Homo sapiens) (UniProt P04626); test: Inhibition of HER2 ECD in human A549 cells assessed as reduction in Akt phosphorylation at 1 uM incubated for 40 hrs by Western blot analysis; format: cell-based
[9] = Thermal stability of compound at 15 uM incubated at 25 to 75 degC by MALDI-TOF analysis; format: physicochemical
In short: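 Peptide at 15 μM in acetonitrile heated from 25 to 75 °C. Mass checked at 25, 50 and 70 °C and at the end of the run.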

[10] = test system: A549; test: Antiproliferative activity against human A549 cells overexpressing HER2 assessed as cell growth inhibition incubated for 72 hrs by cell titer glo assay; format: functional, cell-based; settings: A549, 72 h; in short: as §1
[11] = test system: MCF7; test: Antiproliferative activity against human MCF7 cells with silenced HER2 assessed as cell growth inhibition incubated for 72 hrs by cell titer glo assay; format: functional, cell-based; settings: MCF7, 72 h; in short: as §1

Chain of Receptor tyrosine-protein kinase erbB-2 (Homo sapiens) (P04626 whole entry, the tested form may be a part): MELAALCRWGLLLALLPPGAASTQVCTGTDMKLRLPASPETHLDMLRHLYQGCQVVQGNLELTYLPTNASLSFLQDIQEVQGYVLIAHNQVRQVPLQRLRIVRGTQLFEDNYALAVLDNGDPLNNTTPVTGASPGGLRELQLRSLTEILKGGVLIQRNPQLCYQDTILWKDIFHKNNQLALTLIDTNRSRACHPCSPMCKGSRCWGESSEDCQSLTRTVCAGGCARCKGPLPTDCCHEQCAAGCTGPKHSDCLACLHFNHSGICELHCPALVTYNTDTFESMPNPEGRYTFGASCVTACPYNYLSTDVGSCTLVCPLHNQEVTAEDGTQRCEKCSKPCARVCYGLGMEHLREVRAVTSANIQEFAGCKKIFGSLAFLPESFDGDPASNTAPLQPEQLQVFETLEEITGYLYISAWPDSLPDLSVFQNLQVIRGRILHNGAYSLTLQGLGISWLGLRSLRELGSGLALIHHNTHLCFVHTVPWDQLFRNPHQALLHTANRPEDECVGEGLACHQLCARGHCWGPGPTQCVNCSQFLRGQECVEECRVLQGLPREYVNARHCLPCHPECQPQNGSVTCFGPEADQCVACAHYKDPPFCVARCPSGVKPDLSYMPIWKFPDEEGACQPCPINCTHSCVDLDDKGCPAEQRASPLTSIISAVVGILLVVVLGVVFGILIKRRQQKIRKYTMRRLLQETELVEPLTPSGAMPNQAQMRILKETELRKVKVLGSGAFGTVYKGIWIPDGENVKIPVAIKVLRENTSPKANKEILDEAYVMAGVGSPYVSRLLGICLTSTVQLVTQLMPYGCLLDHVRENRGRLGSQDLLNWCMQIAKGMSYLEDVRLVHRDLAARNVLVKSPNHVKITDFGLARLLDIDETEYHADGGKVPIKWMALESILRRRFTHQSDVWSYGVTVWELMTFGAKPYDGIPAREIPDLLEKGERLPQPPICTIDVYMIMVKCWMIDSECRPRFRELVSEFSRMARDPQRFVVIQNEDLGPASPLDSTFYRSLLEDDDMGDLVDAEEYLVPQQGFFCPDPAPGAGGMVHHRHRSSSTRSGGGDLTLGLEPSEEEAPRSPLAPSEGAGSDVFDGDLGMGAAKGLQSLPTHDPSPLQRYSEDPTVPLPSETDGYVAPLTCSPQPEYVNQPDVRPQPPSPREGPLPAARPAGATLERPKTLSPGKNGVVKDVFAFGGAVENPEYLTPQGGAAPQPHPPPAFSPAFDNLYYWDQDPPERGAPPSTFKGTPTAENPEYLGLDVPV

inhibition [3]: Dose-Dependent Effect
Stabilty [4]: Stable
inhibition [8]: Active
Stabilty [9]: Stable
pIC50 [10]: 6.43
pIC50 [11]: < 4.70
SMILES: CC[C@H](C)[C@H]1C(=O)NC(=O)[C@H](CCCNC(=N)N)NC(=O)C[C@@H](c2cccc3ccccc23)NC(=O)N[C@H]2CSSC[C@H](NC(=O)C[C@@H](c3cccc4ccccc34)NC(=O)[C@H](CCCNC(=N)N)NC(=O)[C@@H]3CCCN3C(=O)[C@@H]3CCCN13)C(=O)N[C@@H](Cc1ccccc1)C(=O)N1CCC[C@H]1C(=O)N[C@@H](CC(=O)O)C(=O)NC(=O)[C@H](CC(=O)O)NC(=O)[C@H](Cc1ccccc1)NC2=O
Activity [1]: Non-Toxic
inhibition [2]: Active
Activity [5]: Active
Activity [6]: Non-Toxic
pIC50 [7]: < 4.40
